Experimental data taken from ChEMBL document CHEMBL4513216, “Probing the Open Global Health Chemical Diversity Library for Multistage-Active Starting Points for Next-Generation Antimalarials” (ACS Infect Dis, 2020).

Assay: Toxicity liver stage against HepG2, at 10uM
Format: cell-based
Set-up: test concentration 10 uM, cell line HepG2-A16-CD81EGFP
Details: human, HepG2-A16-CD81EGFP cells; read-out: INHIBITION
How it was run: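 Uninfected HepG2-A16-CD81EGFP cells, 3 × 10^3 per well, 1536-well, plated on prespotted compound at 10 μM final, parasite-free screening media added to match infected plates; puromycin 10 μM positive, DMSO 0.5% negative; run in parallel with 48 h PbLuc assay at 37 °C, 5% CO2; viability by CellTiter-Glo luminescence, normalized to controls.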

CCn1cc(NC(=O)NCC(O)COc2ccccc2)cn1 (configuration not stated)
cytotoxicity at 10 µM: -8.6%

COCC1CN(Cc2ccncc2)Cc2nn(CC3CC3)cc21 (configuration not stated)
cytotoxicity at 10 µM: -73.7%

COc1cc(CNc2cnn(CCN3CCOCC3)c2)cc(OC)c1
cytotoxicity at 10 µM: -7.38%

CCN(CC(=O)NC(C)C)C(=O)c1csc(Cc2ccccc2)n1
cytotoxicity at 10 µM: -5.43%

CC(C)CN1CC2(CCN(C(=O)C3CNC(=O)N3)CC2)CC1=O (configuration not stated)
cytotoxicity at 10 µM: 2.18%

Cc1cc(NC(=O)NCC(c2ccsc2)N(C)C)n(C)n1 (configuration not stated)
cytotoxicity at 10 µM: -5.33%

CC(C)c1n[nH]c(C2CN(Cc3nnc(C4CC4)n3C)CCO2)n1 (configuration not stated)
cytotoxicity at 10 µM: -10.3%

CN(Cc1nnc(C2CC2)n1C)C1CCN(CCc2cccs2)C1 (configuration not stated)
cytotoxicity at 10 µM: -8.71%

CCNc1cc2c(nn1)CCN(C(=O)Cc1ccc3c(c1)CCO3)C2
cytotoxicity at 10 µM: 1.42%

Cc1cc(C)c(C(=O)NC(CN2CCCC2)c2ccccc2)c(=O)[nH]1 (configuration not stated)
cytotoxicity at 10 µM: -2.57%

O=C(C1CCC1)N1CCCC(c2ccnc(Nc3cnccn3)n2)C1 (configuration not stated)
cytotoxicity at 10 µM: -22.7%

CN(C)C(=O)C1(c2cnccn2)CCCN1C(=O)Cc1ccsc1 (configuration not stated)
cytotoxicity at 10 µM: -1.84%

COc1ccc(CCNC(=O)C2CCC(Cn3cnnn3)CC2)cc1 (configuration not stated)
cytotoxicity at 10 µM: 10.2%

CCN1CCOC(CNCc2ccccc2OCC(=O)N(C)C)C1 (configuration not stated)
cytotoxicity at 10 µM: -15.4%

COCCNc1ccc(CNC(=O)C2COc3ccccc32)cc1 (configuration not stated)
cytotoxicity at 10 µM: -13.9%

Cn1nc2c(cc1=O)CN(c1ncnc3sccc13)CC2
cytotoxicity at 10 µM: 7.97%

CCOc1ncnc2c1CCN(C(=O)c1ccncc1F)CC2
cytotoxicity at 10 µM: -76.6%

CCOc1ccc(NC(=O)c2scnc2CC)cc1CO
cytotoxicity at 10 µM: -9.48%

c1ccc(N2CCCC2)c(NCc2ccncc2)c1
cytotoxicity at 10 µM: -0.289%

CCC(O)CN1CCN(C(=O)c2ccc3c(c2)COC3)CC1 (configuration not stated)
cytotoxicity at 10 µM: -6.58%

CCc1nccn1-c1nccnc1C1CCCN(C(=O)COC)C1 (configuration not stated)
cytotoxicity at 10 µM: -21.5%

CN1CC[C@]2(CN(CC3CCOCC3)C[C@H]2c2ccccc2)C1=O
cytotoxicity at 10 µM: -1.18%

CC(=O)N1CCC(N2CCN3C(=O)N(c4ccccc4)C[C@H]3C2)CC1
cytotoxicity at 10 µM: 1.35%

COc1cc(C#N)ccc1OCC(=O)NS(=O)(=O)c1cccnc1
cytotoxicity at 10 µM: 5.41%

CCOCCN1CCN(Cc2nnc(C3CC3)o2)CC1CC (configuration not stated)
cytotoxicity at 10 µM: -5.67%

O=C(c1cccnc1)N1CCCC(c2cc(C(F)F)n3ncnc3n2)C1 (configuration not stated)
cytotoxicity at 10 µM: 0.745%

COc1ccc(-c2cccc(-c3ccn(CCN(C)C)n3)c2)nn1
cytotoxicity at 10 µM: -1.39%

O=C(c1ccc(O)c(Cl)c1)N1CCN(c2nccs2)CC1
cytotoxicity at 10 µM: -10.3%

COCCN(Cc1ccoc1)C(=O)c1c(F)cccc1Cl
cytotoxicity at 10 µM: -0.11%

Cc1ccc(CN(Cc2ccccn2)C2CC(C)(C)NC(C)(C)C2)s1
cytotoxicity at 10 µM: 2.7%

CC(C)CC(=O)N1CCN(c2cc(N(C)C)cnn2)CC1
cytotoxicity at 10 µM: 4.17%

CCCN1CCc2nc(SCc3c(C)cc(C)cc3C)[nH]c(=O)c2C1
cytotoxicity at 10 µM: -2.33%

CCC(C(=O)NCc1nc(C)cc(C(F)(F)F)n1)n1cccn1 (configuration not stated)
cytotoxicity at 10 µM: -17.1%

O=C(CN1CCCCC1Cn1cncn1)NCCc1ccc(F)cc1 (configuration not stated)
cytotoxicity at 10 µM: -1.65%

CSc1ncc(CNCC2(N3CCCCC3)Cc3ccccc3C2)cn1
cytotoxicity at 10 µM: 5.07%

CC(C)N(C)Cc1noc2c1CN(C(=O)c1cnccn1)CC2
cytotoxicity at 10 µM: 4.44%

CC(C)Nc1ncnc2c1CCN(C(=O)NCc1cccnc1)CC2
cytotoxicity at 10 µM: -150%

CCCN(C(=O)CCS(=O)(=O)Cc1ccccc1)c1cccc(C)c1
cytotoxicity at 10 µM: -2.67%

CNCc1cn(CC2CCN(CC(C)(C)CN3CCCC3)CC2)nn1
cytotoxicity at 10 µM: -1.58%

O=C(Cc1ccc2c(c1)CCO2)N1CCCC1Cn1cccn1 (configuration not stated)
cytotoxicity at 10 µM: -149%

CC(O)(CNC(=O)c1c(F)cccc1Cl)c1ccco1 (configuration not stated)
cytotoxicity at 10 µM: 2.22%

COC(=O)CCC(=O)N1CCC2(CN(Cc3ccc(Cl)cc3)C2)C1
cytotoxicity at 10 µM: 5.7%

CN1CCN(C2CCCC2)C(CCO)C1 (configuration not stated)
cytotoxicity at 10 µM: 0.456%

CC(C)N1CCC2(CCN(C(=O)c3cccnc3)CC2)C1
cytotoxicity at 10 µM: 5.27%

CCOCCCNc1nc(O)cc(C2CC(=O)N(C)C2)n1 (configuration not stated)
cytotoxicity at 10 µM: 0.873%

CC(=O)N1CCc2c(nc(N(C)C)nc2N(C)CC2CCCO2)C1 (configuration not stated)
cytotoxicity at 10 µM: 1.9%

CCCc1cc(C(=O)N2CCC3(CCCNC3=O)C2)cs1 (configuration not stated)
cytotoxicity at 10 µM: -142%

Cc1cc(NC(=O)C(C)N2CCN(c3nccs3)CC2)on1 (configuration not stated)
cytotoxicity at 10 µM: -12.6%

CN(C)C(=O)N1CCC(c2nc3ccc(N4CCCC4)cn3n2)CC1
cytotoxicity at 10 µM: 3.16%

CNC(=O)CCc1cc(C)nc(C2CCCN2)n1 (configuration not stated)
cytotoxicity at 10 µM: 1.77%

Cc1cc(CC(C)Nc2ncc(C)c(N(C)C)n2)[nH]n1 (configuration not stated)
cytotoxicity at 10 µM: -7.85%

CCOc1ccc(NC(=O)c2cc3c([nH]c2=O)CCC3)cc1
cytotoxicity at 10 µM: 6.5%

O=C1NC2(CCN(CC(=O)N3CCOCC3)CC2)Nc2ccc(Br)cc21
cytotoxicity at 10 µM: -0.445%

Cc1nc(C)c(C(=O)N2CCCC(n3ccnc3C)C2)s1 (configuration not stated)
cytotoxicity at 10 µM: -5.19%

Cc1nn(C(C)C)c2cnn(CC(=O)N3CCN(C)CC3)c12
cytotoxicity at 10 µM: 9.51%

CC1=C(c2ccc(F)cc2)S(=O)(=O)N=C1N1CCc2ccccc21
cytotoxicity at 10 µM: -1.29%

CCCN1CCc2nc(SCc3ccc(F)cc3)[nH]c(=O)c2C1
cytotoxicity at 10 µM: -3.37%

CCc1nnc2n1CCN(C(C(=O)NC1CC1)c1ccc(F)cc1)C2 (configuration not stated)
cytotoxicity at 10 µM: 2.16%

COc1cc2cc(C(=O)O)n(C)c2c(OC)c1OC
cytotoxicity at 10 µM: 12.8%

C[C@]1(O)CCN(Cc2ncccc2F)C[C@@H]1Oc1ccccc1
cytotoxicity at 10 µM: -21.4%

CCn1cnnc1CNC(=O)N(C)Cc1cccc(Cl)c1Cl
cytotoxicity at 10 µM: -16.2%

Cc1ccsc1CN1C[C@@H]2COC[C@]2(COCC(=O)N(C)C)C1
cytotoxicity at 10 µM: -4.55%

CCc1ccccc1Nc1noc2c1CN(C(=O)CCOC)CC2
cytotoxicity at 10 µM: -16.6%

COc1ccnc(NC2CCN(CC(=O)N3CCCC3)CC2)n1
cytotoxicity at 10 µM: -7.88%

CCc1[nH]c2ccc(CNC(=O)Cc3c(C)nc(N)nc3C)cc2c1C
cytotoxicity at 10 µM: 2.02%

COc1ccc(CN2CCC3(CCCN(C)C3=O)C2)c(OC)c1C (configuration not stated)
cytotoxicity at 10 µM: -0.409%

Cc1ccccc1CS(=O)(=O)CC(=O)N(C)Cc1ccccc1
cytotoxicity at 10 µM: 2.84%

CCc1ccc2nc(C)cc(C(=O)N3C[C@H]4CCC[C@@]4(CO)C3)c2c1
cytotoxicity at 10 µM: -2.37%

CCC(C)N1CCc2c(C(=O)N3CCOCC3)n[nH]c2C1 (configuration not stated)
cytotoxicity at 10 µM: 1.88%

O=S(=O)(c1ccccc1Br)N1CCC2(CC1)OCCS2
cytotoxicity at 10 µM: -1.86%

CS(=O)(=O)NC1CCN(C(=O)c2cnc(-c3cccnc3)nc2)CC1
cytotoxicity at 10 µM: -6.47%

Cn1cc(C(=O)NC2CCN(C(=O)NCCSC(F)(F)F)CC2)cn1
cytotoxicity at 10 µM: 2.36%

Cc1c(CNCc2nn(-c3ccccc3)c3c2CCC3)cc(C#N)n1C
cytotoxicity at 10 µM: 13.3%

Fc1cnc(N2CCCn3c(nnc3Cn3cccc3)C2)nc1
cytotoxicity at 10 µM: -134%

Cc1cnc(CCN(C)C(=O)c2cccc(C)c2O)s1
cytotoxicity at 10 µM: -2.48%

CCn1nc(CC(C)C)cc1C(=O)NCC(F)(F)F
cytotoxicity at 10 µM: 21.3%

c1cnnc(N[C@@H]2CC[C@@H]3CN(Cc4c[nH]c5ccccc45)C[C@@H]32)c1
cytotoxicity at 10 µM: 3.33%

N#Cc1cc(F)ccc1NCc1ccc(Cn2cncn2)cc1
cytotoxicity at 10 µM: 8.75%

Cc1nn(-c2ncnc3[nH]cnc23)c2c1C(CC(C)C)CC(=O)N2 (configuration not stated)
cytotoxicity at 10 µM: 11.2%

CCN(Cc1ccc2cccc(O)c2n1)CC1CCCO1 (configuration not stated)
cytotoxicity at 10 µM: -4.02%

COC(=O)N1CCC2(CC1)N=C(CCC(C)C)NC2=O
cytotoxicity at 10 µM: -2.77%

COCCN1CCO[C@@H]2CN(Cc3ccc(C)o3)C[C@@H]2C1
cytotoxicity at 10 µM: -7.24%
